# NTR1 agonist – agonists of human NTR1, primary screen, imaging, U2OS cells, beta-arrestin-GFP, high content; Neurotensin receptor type 1 (Homo sapiens), P30989; hit rate 0.17% among 330,000; AID 493036, 2011; NTR1-U2OS beta-arrestin-GFP spot imaging, agonist mode; activation, % at 20 µM;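 active = activation at or above 40% of the spot to cytoplasm intensity ratio, with at least 20 cells analyzed; inconclusive = wells under 20 cells, flagged as cytotoxic or low count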;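 also: 0% = DMSO without peptide and 100% = 100 nM NTR1 peptide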
# CAL PDZ FP-1 – untagged CAL PDZ binding inhibitors, primary screen, biochemical, fluorescence polarization, HTS; Golgi-associated PDZ and coiled-coil motif-containing protein (Homo sapiens), Q9HD26; purified CAL PDZ, TMR-peptide fluorescence polarization, 1 h; inhibition, % at 24.9 µM; hit rate 0.92% among 300,000; AID 602252, 2012;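 active = mean inhibition of at least 30% with at least half of replicates also reaching 30%; inconclusive = no clear call, values can overlap the other calls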;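 also: 0% = DMSO neutral control and 100% = excess unlabeled competitor peptide PRC23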
# dFosB activator – activators of delta FosB homodimer, primary screen, biochemical, fluorescence polarization, TAMRA-CDK5 oligo, single point; Protein FosB (Mus musculus), P13346; purified delta FosB; percent of positive-control signal above neutral wells; activation, % at 25 µM; hit rate 0.99% among 340,000; AID 493131, 2011;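 active = mean activation above about 17%, with every replicate also reaching it, limit read from the data, passing the limit was not always enough; inconclusive = only one of the two conditions met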
# PKA-R1A act – activators of PKA-R1A holoenzyme, primary screen, biochemical, fluorescence polarization, Cy5-IP20, bovine R1A, mouse PKAc. AID 504707, 2011. activation, % at 11.4 µM. hit rate 0.083% among 340,000. cAMP-dependent protein kinase type I-alpha regulatory subunit (Bos taurus) + …. PKA-R1A dissociation; scaled: DMSO 0%, 113 µM cGMP 100%;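 active = percent activation above the mean of all tested compounds plus 3 SD, cut at about 19% in these data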;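 also: higher means more PKAc released from R1A so a rise in polarization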
# CAL PDZ FP-2 – CAL PDZ peptide-binding inhibitors, primary screen, biochemical, fluorescence polarization, Cer-tagged CAL PDZ, HTS | Golgi-associated PDZ and coiled-coil motif-containing protein (Homo sapiens), Q9HD26 | purified CAL PDZ, TMR-peptide fluorescence polarization, 1 h | inhibition, % at 20 µM | hit rate 0.02% among 330,000 | AID 504414, 2011;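 active = highest replicate inhibition of at least 40%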;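 also: plate controls were DMSO neutral control wells for no effect and unlabeled competitor peptide control wells for full effect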
#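 System: purified tagged CAL PDZ domain construct (CerCALP). Schedule: 1 h incubation at room temperature before polarization reading. Medium: 25 mM sodium phosphate pH 7.4, 150 mM NaCl, TCEP, IgG, Thesit. Read-out: percent inhibition from loss of millipolarization. Measured by: FP readout, S and P plane fluorescence. Probe or stimulus: fluorescent TMR peptide probe.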
# PKA-R2B activ – activators of PKA-R2B holoenzyme, primary screen, biochemical, fluorescence polarization, Cy5-IP20, human | cAMP-dependent protein kinase catalytic subunit beta (Homo sapiens) + cAMP-dependent … | PKA-R2B holoenzyme dissociation; R2B truncated from residue 108, S112A mutant; 0% DMSO only, 100% 113 µM cGMP | activation, % at 11.4 µM | hit rate 0.079% among 340,000 | AID 504700, 2011;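 active = activation above a cutoff set at the mean over all compounds plus 3 SD, cut at about 18% in these data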;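 also: higher means more holoenzyme dissociation and a rise in polarization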
# Target sequence (P31323 whole entry, looked up, other chains not shown, the tested form may be a part): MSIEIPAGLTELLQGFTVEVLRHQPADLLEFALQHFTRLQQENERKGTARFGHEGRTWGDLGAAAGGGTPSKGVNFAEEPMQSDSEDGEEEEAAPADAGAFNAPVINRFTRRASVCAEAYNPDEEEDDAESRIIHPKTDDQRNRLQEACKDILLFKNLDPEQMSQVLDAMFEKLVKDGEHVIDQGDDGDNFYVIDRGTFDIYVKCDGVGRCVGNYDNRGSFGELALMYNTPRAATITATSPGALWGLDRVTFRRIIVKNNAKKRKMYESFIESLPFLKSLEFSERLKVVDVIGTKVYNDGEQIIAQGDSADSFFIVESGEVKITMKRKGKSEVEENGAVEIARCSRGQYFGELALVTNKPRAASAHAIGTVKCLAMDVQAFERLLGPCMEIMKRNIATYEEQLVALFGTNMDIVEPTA
# NTR1 ag conf – NTR1 agonists, single-dose retest, confirmation, imaging, U2OS cells, beta-arrestin-GFP, single concentration | AID 504550, 2011 | NTR1-U2OS beta-arrestin-GFP translocation imaging | shares compounds with NTR1 agonist | hit rate 38% among 480 | activation, % at 20 µM;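 active = mean activation at 20 µM of at least 40%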;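 also: 0% = DMSO without peptide and 100% = 100 nM NTR1 peptide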
# Active calls of the source: *; ? = inconclusive; nt = no result shown. Sampled rows, rich in hits. Any-hit rate of the full collection: about 2%.
SMILES,NTR1 agonist,CAL PDZ FP-1,dFosB activator,PKA-R1A act,CAL PDZ FP-2,PKA-R2B activ,NTR1 ag conf
Cc1cc(F)ccc1S(=O)(=O)Nc1ccccc1C(=O)Nc1ccccc1-c1nc2ccccc2[nH]1,53.0*,nt,10.4,-7.7,0.0,3.7,72.3*
CC(C)(C)c1ccc(NC(=O)c2ccsc2)cc1,0.6,nt,nt,nt,nt,nt,nt
COc1ccc([C@H]2Oc3cc(O)cc(O)c3C(=O)C2[C@@H]2C(=O)c3c(O)cc(O)cc3O[C@@H]2c2ccc(OC)cc2)cc1 (some centres undefined),50.4*,nt,nt,nt,nt,nt,8.7
C/C(=N\NC(=O)c1ccc2c(c1)OCO2)c1ccc(O)cc1,0.2,-2.9,7.0,-2.1,-2.1,-5.1,nt
COc1cc2ccccc2cc1C(=O)N(CCN(C)C)c1nc2c(OC)ccc(OC)c2s1,41.5*,2.8,?,-5.4,-0.6,-3.5,3.5
Cc1ccc(S(=O)(=O)N2CCOCC2)cc1NC(=O)c1ccc(F)cc1F,-0.3,1.6,-2.3,-5.2,0.7,-4.4,nt
Cc1ccc(NC(=O)Cn2nnc(C(=O)NCc3cccs3)c2N)cc1Cl,0.0,-0.5,12.0,-8.4,-2.4,-2.6,nt
Clc1ccc(C2=Nn3c(nnc3-c3cc(-c4ccccc4)n[nH]3)SC2)cc1,46.6*,nt,-29.7,0.1,-2.1,2.1,48.1*
CCOC(=O)c1sc(Nc2nc3c(OC)cccc3s2)nc1C,54.6*,0.9,-14.6,5.5,0.6,0.7,26.1
Cc1ccc(S(=O)(=O)N2C(=O)C(C)SC2=Nc2ccccc2)cc1 (centres undefined),-0.3,-1.1,-0.5,1.8,-0.1,-7.6,nt
O=C1NC[C@@H](Cc2cccc3ccccc23)N(CCCCC2CCCCC2)C1=O,40.9*,-2.8,-6.8,14.2,0.6,2.7,-1.9
Cc1ccc(Nc2ncc3c(=O)[nH][nH]c(=O)c3n2)cc1,nt,-0.3,0.5,-11.0,-2.1,1.6,nt
CN(C(=O)c1ccc(NC(=O)Cc2cccc(NC(=O)C3CCCN(C(=O)C4CC4)C3)c2)cc1)C1CC1 (centres undefined),nt,-6.4,-2.9,-3.9,-0.1,9.9,nt
O=C(NNc1c2ccccc2nc2ccccc12)c1ccccc1O,49.5*,-2.3,-1.5,-4.9,0.7,6.2,3.5
O=C(Nc1ccc2oc(-c3ccccc3F)nc2c1)c1ccc2c(c1)OCCO2,45.9*,-3.6,-6.8,-6.2,-1.1,-9.7,53.0*
C=CCOC(=O)C1=C(C)NC(C)=C(C(=O)OCC=C)C1c1ccco1,0.8,0.8,2.0,-17.0,-1.1,-9.7,nt
COc1ccc(CCNc2ccc(C(CC(N)=O)NC(=O)Cc3cccc4ccccc34)cc2[N+](=O)[O-])cc1 (centres undefined),47.9*,-2.3,-3.5,-10.2,-0.5,-0.3,10.3
COc1ccc(Nc2nc(N)nc(CSc3nncn3C)n2)cc1,1.7,-2.8,3.5,-8.7,0.1,-7.4,nt
CN(C(=O)CSc1nnc(C2CC2)n1C1CC1)C1(C#N)CCCCC1,0.6,nt,-3.9,-2.0,-0.8,3.0,nt
COc1ccccc1-c1cn[nH]c1-c1ccc(OCc2ccccc2)cc1O,56.8*,0.9,-5.8,-8.2,-2.2,-13.1,0.9
